Bioassay records from PubChem BioAssay.
Sampled rows, rich in hits. Any-hit rate of the full collection: about 3.7%.
RBBP9 inhibitor: human RBBP9 inhibitors, primary screen, biochemical, fluorescence polarization, FP-Rh probe, HTS; Serine hydrolase RBBP9 (Homo sapiens), O75884; recombinant RBBP9; inhibition, % at 7.94 µM; 0.2% of 220,000 active; AID 1515, 2009;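 active = inhibition above the campaign mean of all tested compounds plus 3 SD, cut at about 14% in these data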
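system = RBBP9 protein | input = RBBP9 at 2.5 µM in dispensed solution, before mixing | measured by = fluorescence polarization (mP), excitation 525 nm, emission 598 nm | incubation = enzyme-compound preincubation 30 min, then probe labeling 45 min, 25 °C | buffer or medium = Tris-NaCl-Pluronic buffer, pH 8.0 | compound = single dose 7.94 µM | also added = FP-Rh probe, 375 nM dispensing solution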
WT yeast gro inh: growth inhibition of WT strain, primary screen, mitochondrial fusion inhibitor project, WT and mutant strains, chemical genetic; mitochondrial fusion phenotypic screen; inhibition, % at 10 µM; 2.1% of 190,000 active; AID 1362, 2008; in the data active = inhibition above about 58%; tested in S. cerevisiae
EBV gp42 inh: Epstein-Barr virus gp42 inhibitors, primary screen, biochemical, uHTS, fluorescence polarization. Glycoprotein 42 (Epstein-Barr virus (strain AG876)), Q1HVG2. Fluorescence polarization binding assay, mP read-out. inhibition, % (tested at 21.74 µM). 0.42% of 220,000 active. AID 1085, 2008; in the data active = inhibition above about 50%
Target sequence (Q1HVG2 whole entry, looked up): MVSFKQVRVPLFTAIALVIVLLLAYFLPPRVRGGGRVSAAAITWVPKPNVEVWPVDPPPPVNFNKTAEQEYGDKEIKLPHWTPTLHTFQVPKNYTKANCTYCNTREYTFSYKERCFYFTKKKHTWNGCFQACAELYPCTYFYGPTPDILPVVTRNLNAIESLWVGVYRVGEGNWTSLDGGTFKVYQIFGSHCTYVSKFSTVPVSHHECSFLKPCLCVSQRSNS
eIF4E-4G inh: eIF4E–eIF4G protein interaction inhibitors, primary screen, biochemical, uHTS, TR-FRET, eIF4GI fragment; Eukaryotic translation initiation factor 4E (Mus musculus) + Eukaryotic translation …; TR-FRET eIF4E-eIF4GI(517-606) binding, 2 h; inhibition, % at 21.7 µM; 0.37% of 220,000 active
14-3-3 Bad inh: inhibitors of 14-3-3 zeta/Bad binding, primary screen, biochemical, TR-FRET, bovine 14-3-3 zeta; 14-3-3 protein zeta/delta (Bos taurus), P63103; TR-FRET 14-3-3zeta/Dy647-pBad peptide displacement, 1 h; inhibition, % at 21.7 µM; 0.71% of 220,000 active;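 active = inhibition above about 70%, limit read from the data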
NCF1 inh: p47phox/p22phox peptide binding inhibitors, primary screen, biochemical, uHTS, NADPH oxidase regulatory subunit; Neutrophil cytosol factor 1 (Homo sapiens), P14598; fluorescence polarization, 2 h; inhibition, % at 24.7 µM; 0.53% of 220,000 active
Target sequence (P14598 whole entry, looked up): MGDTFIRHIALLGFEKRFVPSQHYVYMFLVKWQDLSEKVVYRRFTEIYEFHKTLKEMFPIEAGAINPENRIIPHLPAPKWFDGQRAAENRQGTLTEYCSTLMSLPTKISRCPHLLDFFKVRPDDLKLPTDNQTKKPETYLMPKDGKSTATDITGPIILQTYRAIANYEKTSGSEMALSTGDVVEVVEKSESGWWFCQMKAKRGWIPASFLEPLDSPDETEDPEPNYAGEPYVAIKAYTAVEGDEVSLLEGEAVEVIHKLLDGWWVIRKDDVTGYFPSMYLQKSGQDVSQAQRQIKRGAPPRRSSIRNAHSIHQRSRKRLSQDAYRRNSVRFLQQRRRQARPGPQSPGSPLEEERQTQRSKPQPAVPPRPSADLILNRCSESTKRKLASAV
Hits are given with their value; - = inactive; . = no result shown; + = active, no number; [ ] = dose if it differs, or a comment.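 The calls were made as follows, unless noted: active = inhibition above about 30% (limit read from the data); inactive = the rest.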

SMILES	RBBP9 inhibitor	WT yeast gro inh	EBV gp42 inh	eIF4E-4G inh	14-3-3 Bad inh	NCF1 inh
CCCC[C@@H]1C[C@H]1[C@@H](NC(=O)c1ccco1)c1ccc(Cl)cc1	-	73	-	-	-	-
CN(C)CCCN(C(=O)CCc1ccccc1)c1nc2ccc(Cl)cc2s1	-	-	-	-	-	-
O=C1CC(c2ccccc2)Oc2cc(O)cc(O)c21 (configuration not stated)	.	.	-	96	-	-
Cc1cc(=O)oc2c(CN(C)Cc3ccccc3)c(O)ccc12	-	-	-	-	-	-
CCCN1CCC(NC(=S)Nc2ccc(S(N)(=O)=O)cc2)CC1	-	-	-	-	-	-
Cn1c(/N=C/c2c(O)ccc3ccccc23)nc2ccccc21	-	-	157.3	-	-	-
CCOC(=O)C1(Cc2cccc(OC)c2)CCCN(Cc2c(C)nn(C(C)C)c2C)C1 (configuration not stated)	-	.	-	97.1	-	-
CN(c1ccccc1)S(=O)(=O)c1cccc(NC(=O)c2ccc3ncsc3c2)c1	-	.	-	-	-	-
Oc1ccc(/C=N/Nc2nc(N3CCCCCC3)nc(N3CCCCCC3)n2)c(O)c1	-	74	-	-	-	-
O=C(OC(C(=O)Nc1cc(Cl)cc(Cl)c1)c1ccccc1)C1=COCCO1 (configuration not stated)	-	58.4	-	-	-	-
Cc1cccc(C)c1NC(=S)NC1CCCCC1	-	70.2	-	-	-	-
Cc1cccn2c(=O)c(/C=N/O)c(Nc3ccccc3F)nc12	-	.	-	-	86.9	-
CC1Cc2ccccc2N1C(=O)CNCCCN(C)C (configuration not stated)	-	-	-	-	76	-
CC1CCC(C(C)C)C(OCC(O)CN2CCN(Cc3ccccc3)CC2)C1 (configuration not stated)	-	-	-	-	73.8	-
CN(CCC#N)C(=S)Nc1ccc(Oc2ccccc2)cc1	-	-	-	-	-	-
COC(=O)c1c(C)[nH]c(C)c1-c1ccccc1	-	-	-	-	81[fluorescence artefact?]	-
COc1ccccc1NC(=O)c1c(N=Cc2ccccc2O)cnn1C	-	-	-	-	-	-
CN(Cc1ccccc1)c1nc(CN2CCOCC2)nc2scc(-c3ccccc3)c12	-	69.3	-	-	-	-
Cc1cccc(C)c1NC(=S)NC(C)(C)CO	-	.	-	-	-	-
O=C(CSc1nnc(COc2ccc3c(c2)CCCC3)o1)Nc1ccc(F)cc1	-	-	-	-	87.3	-
CC1=Nc2ccccc2/C1=C\c1sc(Nc2ccc(C)cc2)nc1O	-	61	-	-	-	-
Cc1ccc(C(=O)Cn2nnc(-c3cccs3)n2)cc1	-	.	-	-	-	-
c1ccc2c(c1)oc1c(N3CCN(Cc4ccc5c(c4)OCO5)CC3)ncnc12	-	75.6	-	-	-	-
N#CC1=C(N)OC2=C(CC/C2=C\c2ccccc2)C1c1ccccc1 (configuration not stated)	-	-	95	-	-	-
O=C(NCCCc1ccccc1)Nc1cccc(Cl)c1	-	76.9	-	-	-	-
SMILES	RBBP9 inhibitor	WT yeast gro inh	EBV gp42 inh	eIF4E-4G inh	14-3-3 Bad inh	NCF1 inh
CCCCNC(c1ccccc1)c1ccncc1 (configuration not stated)	-	-	-	-	71	-
Cc1ccc(-c2cccc(CN3CCN(C4CCN(C(C)C)CC4)C(CCO)C3)c2)o1 (configuration not stated)	-	-	-	-	-	-
CCc1ccc(NC(=O)/C(C#N)=C/c2cc3ccc(C)cc3nc2N2CCOCC2)cc1	-	-	-	-	-	-
C=CCN(C(=O)c1cccc(S(=O)(=O)N2CCN(C)CC2)c1)c1nc(-c2ccccc2)cs1	-	59.1	-	-	-	-
O=C(CCC1CCCN(C(=O)Cn2cnnn2)C1)NCc1ccccc1F (configuration not stated)	-	-	-	-	-	-
COc1ccc(CCCc2nnc(SCC(=O)Nc3ccc(OC)cc3)o2)cc1	-	-	-	-	-	-
Cc1ccc2cc(/C=N/Nc3nc4ccccc4[nH]3)c(Cl)nc2c1	-	59.2	-	-	-	-
CCN1C(=O)/C(=C2/C=Cc3ccccc3N2C)OC1=S	-	-	-	-	-	-
O=C(CSc1nnc2ccccn12)Nc1ccc(S(=O)(=O)N2CCOCC2)cc1	-	-	-	-	-	-
COc1ccc(-c2cc(C3CCN(c4cc(Cl)nc(N)n4)CC3)[nH]n2)cc1	-	62	-	-	-	-
Nc1c(C(=O)Nc2ccc(F)cc2)sc(=S)n1-c1ccccc1F	-	-	-	-	-	-
Nc1ccc(-c2nc3ccc(C(=O)O)cc3s2)cc1	-	-	99	-	-	-
CCOC(=O)c1c(OCC)[nH]c2c1cc(O)c1ccccc12	-	59	-	-	-	-
CC(C)OC(=O)c1c2c(n3ccccc13)C(=O)c1ccccc1C2=O	-	-	88	-	-	-
COc1c(C)cc(C(=O)C2CCCN(C(=O)c3ccc4cc[nH]c4c3)C2)cc1C (configuration not stated)	-	-	-	-	-	-
O=C(NCc1cc(Br)cc(Br)c1OC(=O)c1ccccc1[N+](=O)[O-])c1ccccc1	-	-	-	-	-	-
Cc1ccc(C(C)NC(=O)c2ccco2)cc1 (configuration not stated)	-	-	-	-	-	-
COc1cc(/C=C/c2ccc(O)cc2)cc(OC)c1	-	58.4	-	-	-	-
Cc1nn(-c2ccccc2)c(N2CCCC2)c1/C=C1\N=C(c2ccccc2)OC1=O	-	-	117	-	-	-
CC1(C)CC(=O)c2cnc(NC(=O)CSC(=S)N3CCCCC3)nc2C1	-	.	-	-	-	-
O=S(=O)(c1ccccc1)c1nc(-c2ccco2)oc1NCCN1CCOCC1	-	-	-	-	-	-
CSCCCNC(=S)N1CCc2ccccc2C1	-	-	-	-	-	-
CCOC(=O)Cc1nn(Cc2nc(-c3ccc(C)cc3)cs2)c(=O)c2ccccc12	-	.	-	-	-	-
O=c1c2ccccc2nc2c3ccccc3cnn12	-	-	-	-	79.7	-
